Consider 11 molecules from ChEMBL document CHEMBL1128728, “Synthesis and evaluation of terbenzimidazoles as topoisomerase I inhibitors” (J Med Chem, 1995).

Molecules are shown by their SMILES.

Experiment [1] has as its system RPMI 8402. The experiment is described as follows: Cytotoxicity against Human lymphoblast (RPMI 8402) cell line. In kind it is functional, cell-based. In outline: (§1)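 MTT microtiter tetrazolium assay; human lymphoblast RPMI 8402 and camptothecin-resistant CPT-K5 grown in suspension at 37 °C, 5% CO2, RPMI medium with 10% heat-inactivated FBS, 2 mM L-glutamine, penicillin 100 U/mL, streptomycin 0.1 mg/mL. Continuous exposure to varying drug concentrations; MTT read at end of day 4; IC50 calculated.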

In experiment [2] the test system is DNA topoisomerase 1 (Bos taurus). The experiment can be described thus: The compound was tested for topoisomerase-1 mediated DNA cleavage, activity is expressed as REC(relative effective concentration) i.e., concentration relative to Hoechst 33342.
For experiment [3], the system named is RPMI 8402. The experiment can be described thus: Cytotoxicity against Camptothecin-resistant (CPT -K5) cell line. The class given is functional, cell-based. The settings on record: Homo sapiens. In outline: as §1
Experiment [4] has as its system KB 3-1. The experiment can be described thus: Cytotoxicity against human epidermoid carcinoma (KB3-1) cell line. In kind it is functional, cell-based. In outline: (§2)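 KB3-1 epidermoid carcinoma cells and KBV-1, their vinblastine-selected MDR1-overexpressing variant, were grown as monolayers in 5% CO2 in Dulbecco's medium with 10% heat-inactivated FBS. Viability was measured by MTT tetrazolium microtiter assay after 4 days of continuous exposure to varying drug concentrations, and IC50 was calculated.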

Experiment [5] has as its system RPMI 8402. The experiment can be described thus: Cytotoxicity against Camptothecin-resistant (CPT -K5) cell line. In kind it is functional, cell-based. The conditions noted are these: Homo sapiens. The method, boiled down: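 MTT tetrazolium assay in 96-well plates on CPT-K5, a camptothecin-resistant variant of human lymphoblast RPMI 8402, grown in suspension at 37 °C, 5% CO2 in RPMI medium with 10% heat-inactivated FBS, 2 mM L-glutamine, penicillin and streptomycin. Cells were exposed continuously to varying drug concentrations, with MTT read at the end of day 4. IC50 was calculated.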

In experiment [6] the test system is KB. The experiment is described as follows: Cytotoxicity against human epidermoid carcinoma vinblastine-selected multidrug-resistant (KBV-1) cell line. In kind it is functional, cell-based. The method, boiled down:
as §2

The test system of experiment [7] is KB 3-1. The experiment can be described thus: Cytotoxicity against human epidermoid carcinoma (KB3-1) cell line. The class given is functional, cell-based. The method, boiled down:
(§3)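 Human epidermoid carcinoma KB3-1 and vinblastine-selected MDR1-overexpressing KBV-1 grown as monolayers in 5% CO2, Dulbecco's medium with 10% heat-inactivated FBS. Cytotoxicity by MTT microtiter tetrazolium assay after continuous exposure to varying drug concentrations for 4 days; IC50 calculated.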

Experiment [8] relates to KB. The experiment is described as follows: Cytotoxicity against human epidermoid carcinoma vinblastine-selected multidrug-resistant (KBV-1) cell line. The class given is functional, cell-based. The method, boiled down:
as §3

A word on the IC50: it is the concentration at which inhibition is half-maximal. Lower therefore signals inhibition by little substance. Take `COc1ccc(-c2nc3cc(-c4nc5cc(-c6nc7cc(C#N)ccc7[nH]6)ccc5[nH]4)ccc3[nH]2)cc1`: in experiment [1], the 50% inhibitory concentration (IC50) is > 20 µM. In experiment [2], the Relative concentration was determined as 1000.
For `N#Cc1ccc2[nH]c(-c3ccc4[nH]c(-c5ccc6[nH]cnc6c5)nc4c3)nc2c1`, the IC50 in experiment [1] and in experiment [3] was > 25 µM in each case. Further, in experiment [2], the Relative concentration was 1.
`c1ccc2[nH]c(-c3ccc4[nH]c(-c5ccc6[nH]cnc6c5)nc4c3)nc2c1`: the IC50 in experiment [1] turned out to be 14 µM; in experiment [3], 28 µM. In experiment [2], the Relative concentration was found to be 1.1.
Take `COc1ccc(-c2nc3cc(-c4nc5cc(C#N)ccc5[nH]4)ccc3[nH]2)cc1`: half-maximal inhibition in experiment [1] (IC50) required 27 µM. The molecule also yielded a Relative concentration in experiment [2] of 3.3.
For `N#Cc1ccc2[nH]c(-c3ccc4[nH]cnc4c3)nc2c1` the same measures were > 25 µM and 1000.
As for `CCOc1ccc(-c2nc3cc(-c4nc5cc(N6CCN(C)CC6)ccc5[nH]4)ccc3[nH]2)cc1`, the IC50 is 0.01 µM in experiment [4], 0.03 µM in experiment [1], 0.9 µM in experiment [5] and 1.2 µM in experiment [6].
Consider `c1cc(-c2ccc3[nH]c(-c4ccc5[nH]c(-c6ccc7[nH]cnc7c6)nc5c4)nc3c2)ccn1`, for which the 50% inhibitory concentration (IC50) in experiment [1] stood at 0.035 µM; in experiment [3], 2.5 µM; in experiment [7], 0.02 µM; in experiment [8] it was 0.01 µM. In experiment [2], the Relative concentration stood at 2.
For `c1cncc(-c2ccc3[nH]c(-c4ccc5[nH]c(-c6ccc7[nH]cnc7c6)nc5c4)nc3c2)c1` the same measures were 0.035 µM, 2.5 µM, 0.02 µM, 0.02 µM and 2.
For `c1ccc(-c2ccc3[nH]c(-c4ccc5[nH]c(-c6ccc7[nH]cnc7c6)nc5c4)nc3c2)nc1` the same measures were 0.16 µM, 5.8 µM, 0.05 µM, 0.09 µM and 3.3.
For `c1ccc(-c2ccc3[nH]c(-c4ccc5[nH]c(-c6ccc7[nH]cnc7c6)nc5c4)nc3c2)cc1` the same measures were 0.09 µM, 0.58 µM, 0.58 µM, 0.35 µM and 2.
With `CCCc1ccc2[nH]c(-c3ccc4[nH]c(-c5ccc6[nH]cnc6c5)nc4c3)nc2c1`, the results for the IC50 in experiment [1] and in experiment [3] were 7.6 µM and 20 µM, respectively. Also, in experiment [2], the Relative concentration came out at 100.
